# Experimental data as given in ChEMBL document CHEMBL1134374, “High-throughput permeability pH profile and high-throughput alkane/water log P with artificial membranes” (J Med Chem, 2001).
# Assays:
# [1] = % absorbed in human GI-tract; assay type: ADME, organism-based; conditions: in vivo, read-out: % absorbed
# [2] = Partition coefficient (logD6.8); assay type: physicochemical; conditions: octanol/water, pH 6.8
# [3] = Highest effective permeability across hexadecane membrane (pH 4-8); assay type: ADME
# Procedure, shortened: (§1)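 Passive permeation from donor to acceptor across a polycarbonate filter (3 µm pores, 9–10 µm thick) coated with hexadecane left after hexane evaporation. Donor held 50 µg/mL compound in buffer with 5% DMSO and 100 mM KCl; acceptor held buffer with 5% DMSO. Incubated 5 h at room temperature with light shaking. Acceptor UV absorbance read at 260–290 nm. Wells below 5 kΩ resistance discarded.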
# [4] = Effective permeability (Pe) across a hexadecane membrane (pH 6.8); assay type: ADME; procedure, shortened: as §1
# [5] = Partition coefficient (logP) (hexadecane); assay type: physicochemical; conditions: hexadecane/water
# [6] = Intrinsic permeability of the compound; assay type: ADME
# Procedure, shortened: (§2)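 Derived from hexadecane-membrane Pe measured across a pH range, combined with aqueous pKa. Pe is corrected for ionization to give Pul. Pul is then corrected for the unstirred water layer by the Gutknecht–Tosteson relation to give the intrinsic permeability P0.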
# [7] = Effective permeability corrected for ionization; assay type: ADME; procedure, shortened: as §2
# [8] = Intrinsic permeability measured with HDM assay; assay type: ADME; procedure, shortened: as §2
# [9] = Effective permeability measured with HDM assay; assay type: ADME; procedure, shortened: as §1
SMILES,Fa [1] [%],logD ([2]; read-out: logD),Log Pe [3] [cm s-1],Log Pe [4] [cm s-1],logP [5],Log Po [6],"Log Pe,max [7]",logD [2],Log Po [8],"Log Pe,max [9]"
CCCCC(=O)N(Cc1ccc(-c2ccccc2-c2nnn[nH]2)cc1)[C@H](C(=O)O)C(C)C,55,-1.6,–,–,–,–,–,–,–,–
O=C(O)CN(CCN(CC(=O)O)Cc1ccccc1O)Cc1ccccc1O,5,-0.2,-5.1,-5.1,–,–,–,–,–,–
Nc1nc2c(ncn2COCCO)c(=O)[nH]1 [ACYCLOVIR],–,-2,-4.8,-4.8,–,–,–,–,–,–
C=CCc1ccccc1OCC(O)CNC(C)C (configuration not stated) [ALPRENOLOL],–,0.3,-4,-4,1.3,-1.6,-3.6,–,–,–
N=C(N)NC(=O)c1nc(Cl)c(N)nc1N [AMILORIDE],50,-2.1,-4.4,-4.6,–,–,–,–,–,–
NC(=O)N1c2ccccc2C=Cc2ccccc21 [CARBAMAZEPINE],–,2.4,-3.9,-3.9,–,–,–,–,–,–
CN(C)CCCN1c2ccccc2Sc2ccc(Cl)cc21 [CHLORPROMAZINE],100,2.9,-3.5,-3.7,4.7,1.3,-3.6,–,–,–
CN/C(=N/CCSCc1nc[nH]c1C)NC#N [CIMETIDINE],95,0.1,-4,-4,–,–,–,–,–,–
CN1CCN(C2=Nc3cc(Cl)ccc3Nc3ccccc32)CC1 [CLOZAPINE],100,–,–,–,–,–,–,3,–,–
CC(=O)N(O)CCCCCNC(=O)CCC(=O)N(O)CCCCCNC(=O)CCC(=O)N(O)CCCCCN [DEFEROXAMINE],2,-3,-5.3,-5.3,–,–,–,–,–,–
O=C(O)Cc1ccccc1Nc1c(Cl)cccc1Cl [DICLOFENAC],–,–,–,–,–,-1.3,-3.7,–,–,–
NC(N)=Nc1nc(CSCCC(N)=NS(N)(=O)=O)cs1 [FAMOTIDINE],45,-0.8,-4.3,-4.6,–,–,–,–,–,–
N=C(N)N/N=C/c1c(Cl)cccc1Cl [GUANABENZ],–,0.9,-4.4,-5,-1.6,-4.6,-4.9,–,–,–
NS(=O)(=O)c1cc2c(cc1Cl)NCNS2(=O)=O [HYDROCHLOROTHIAZIDE],67,–,-4.2,-4.7,–,–,–,–,–,–
CC(C)Cc1ccc(C(C)C(=O)O)cc1 (configuration not stated) [IBUPROFEN],–,–,–,–,1.95,-0.9,-3.7,–,-0.9,-3.7
CC(C(=O)O)c1cccc(C(=O)c2ccccc2)c1 (configuration not stated) [KETOPROFEN],–,–,–,–,–,-2.7,-3.6,–,–,–

SMILES,Fa [1] [%],logD ([2]; read-out: logD),Log Pe [3] [cm s-1],Log Pe [4] [cm s-1],logP [5],Log Po [6],"Log Pe,max [7]",logD [2],Log Po [8],"Log Pe,max [9]"
CC(CCc1ccccc1)NCC(O)c1ccc(O)c(C(N)=O)c1 (configuration not stated) [LABETALOL],90,0.5,-3.8,-4.2,–,–,–,–,–,–
CN(Cc1cnc2nc(N)nc(N)c2n1)c1ccc(C(=O)N[C@@H](CCC(=O)O)C(=O)O)cc1 [METHOTREXATE],20,-3,-4.7,-4.7,–,–,–,–,–,–
Cc1ccccc1N1C(=O)c2cc(S(N)(=O)=O)c(Cl)cc2NC1C (configuration not stated) [METOLAZONE],–,4.1,-4.6,-4.6,–,–,–,–,–,–
COCCc1ccc(OCC(O)CNC(C)C)cc1 (configuration not stated) [METOPROLOL],–,-0.8,-4.2,-4.2,-0.4,-2.8,-3.6,–,–,–
O=C1NC(=O)C(c2ccccc2)(c2ccccc2)N1 [PHENYTOIN],90,2.2,-4,-4,-0.3,-3.6,-4.4,–,–,–
CN1C(C(=O)Nc2ccccn2)=C(O)c2ccccc2S1(=O)=O [PIROXICAM],–,0.3,-3.3,-4,–,–,–,–,–,–
CC(=O)[C@H]1CC[C@H]2[C@@H]3CCC4=CC(=O)CC[C@]4(C)[C@H]3CC[C@]12C [PROGESTERONE],91,4.3,-3.8,-3.8,–,–,–,–,–,–
CC(C)NCC(O)COc1cccc2ccccc12 (configuration not stated) [PROPRANOLOL],–,–,-4,-4.4,–,–,–,–,–,–
CN/C(=C/[N+](=O)[O-])NCCSCc1ccc(CN(C)C)o1 [RANITIDINE],50,-1.1,-4.5,-4.6,–,–,–,–,–,–
O=C(O)c1ccccc1O [SALICYLIC ACID],–,–,–,–,-1,-3.2,-3.4,–,–,–
O=C(O)c1cc(/N=N/c2ccc(S(=O)(=O)Nc3ccccn3)cc2)ccc1O [SULFASALAZINE],–,-0.7,-4.9,-4.9,–,–,–,–,–,–
CCN1CCCC1CNC(=O)c1cc(S(N)(=O)=O)ccc1OC (configuration not stated) [SULPIRIDE],–,–,-4.6,-4.6,–,–,–,–,–,–
CC(C)(C)NCC(O)c1cc(O)cc(O)c1 (configuration not stated) [TERBUTALINE],70,-2,-4.1,-4.1,–,–,–,–,–,–
C[C@]12CC[C@H]3[C@@H](CCC4=CC(=O)CC[C@@]43C)[C@@H]1CC[C@@H]2O [TESTOSTERONE],100,3.9,-3.5,-3.5,–,–,–,–,–,–
CC(C)(C)NC[C@H](O)COc1nsnc1N1CCOCC1 [TIMOLOL],72,-0.7,-4.2,-4.4,-1,-3.2,-3.6,–,–,–
CC(=O)CC(c1ccccc1)c1c(O)c2ccccc2oc1=O (configuration not stated) [WARFARIN],–,0.6,-3.8,-3.8,1,-2.3,-3.6,–,–,–
